Key:
[1] = system: Human immunodeficiency virus 1; test: Ex vivo activity against residual viruses (% of nontreated infected cells) in cell supernatant at 100 uM concentration.; type: functional
[2] = system: Human immunodeficiency virus 1; test: Reduction of viral load in the cell supernatant.; type: functional, organism-based
[3] = system: Human immunodeficiency virus 1; test: Cytotoxicity (C) and percentage of dead cells at 100 uM concentration.; type: functional
Outline: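 CEM lymphocytes (RPMI-1640, 10% FCS) plated in triplicate and infected with cell-free HIV-1 NL4-3; virus removed after 2 h, drug at 100 µM added in DMSO in fresh medium for 72 h. Viability by MTT (7.5 mg/mL stock), 4 h at […], formazan dissolved in SDS/HCl, absorbance at 570 nm; value given as percentage of dead cells.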

[4] = system: Human immunodeficiency virus 1; test: Inhibitory concentration against HIV-1 required for 50% reduction of viral load in the cell supernatant; Not reached.; type: functional, organism-based

SMILES | RV [1] | IC50 [2] | Cytotoxicity [3] | NR [4]
O=C(O)c1cccc2ccc(/C=C/c3ccc(O)c(O)c3)nc12 | 0% | 12 µM | 0% | –
O=C(O)c1ccc2ccc(/C=C/c3ccccc3)nc2c1O | 0% | – | 100% | –
O=C(O)c1ccc2ccc(/C=C/c3ccc(O)cc3)nc2c1O | 26% | 95 µM | 50% | –
O=C(O)c1ccc2ccc(/C=C/c3ccc4c(c3)OCO4)nc2c1O | 4% | 10 µM | 40% | –
O=C(O)c1ccc2ccc(/C=C/c3ccc(O)cc3O)nc2c1O | 42% | 80 µM | 26% | –
O=C(O)c1ccc2ccc(/C=C/c3cc(O)c(O)c(O)c3)nc2c1O | 0% | – | 90% | –
O=C(O)c1cc(C(=O)O)c2ccc(/C=C/c3ccc(O)c(O)c3)nc2c1 | 5% | 15 µM | 0% | –
COc1cc(/C=C/c2ccc3ccc(C(=O)O)c(O)c3n2)ccc1O | 12% | 3 µM | 48% | –
O=C(O)c1ccc2ccc(/C=C/c3cc(O)c(O)c(I)c3)nc2c1O | 3% | 6.8 µM | 42% | –
O=C(O)c1ccc2ccc(/C=C/c3cc(O)cc(O)c3)nc2c1O | 55% | – | 17% | Not reached
O=C(O)c1cccc2nc(/C=C/c3ccc(O)c(O)c3)ccc12 | 5% | 50 µM | 0% | –
O=C(O)c1ccc2ccc(/C=C/c3ccco3)nc2c1O | 70% | – | 0% | Not reached
O=C(O)c1ccc2ccc(/C=C/c3cc(O)cc(/C=C/c4ccc5ccc(C(=O)O)c(O)c5n4)c3)nc2c1O | 100% | – | 0% | Not reached
Oc1ccc(/C=C/c2ccc3cccc(O)c3n2)cc1O | 1% | – | 78% | –
COc1cc(/C=C/c2ccc3ccc(C(=O)O)cc3n2)ccc1O | 17% | 20 µM | 30% | –
O=C(O)c1ccc2nc(/C=C/c3ccc(O)c(O)c3)ccc2c1 | 4% | 20 µM | 0% | –
O=C(O)c1ccc2ccc(/C=C/c3ccsc3)nc2c1O | 0% | – | 68% | –
O=C(O)c1ccc2ccc(/C=C/c3ccc([N+](=O)[O-])cc3)nc2c1O | 6% | – | 74% | –
O=C(O)c1cc(/C=C/c2ccc3ccc(C(=O)O)c(O)c3n2)ccc1O | 24% | 80 µM | 0% | –
COc1cc(/C=C/c2ccc3ccc(C(=O)O)c(O)c3n2)cc(O)c1O | 6% | 12 µM | 14% | –
O=C(O)c1ccc2ccc(/C=C/c3cccnc3)nc2c1O | 74% | – | 74% | Not reached
O=C(O)c1ccc2ccc(/C=C/c3ccc(CO)cc3)nc2c1O | 55% | 110 µM | 17% | –
COc1cc(/C=C/c2ccc3ccc(C(=O)O)c(O)c3n2)cc(OC)c1O | 0% | 9 µM | 17% | –
O=C(O)c1ccc2ccc(/C=C/c3cc(Br)c(O)c(Br)c3)nc2c1O | 13% | 30 µM | 8% | –
CC(=O)Nc1ccc(/C=C/c2ccc3ccc(C(=O)O)c(O)c3n2)cc1 | 0% | – | 88% | –
COc1ccc(/C=C/c2ccc3ccc(C(=O)O)c(O)c3n2)cc1O | 0% | 54 µM | 57% | –
Nc1ccc(/C=C/c2ccc3ccc(C(=O)O)c(O)c3n2)cc1 | 8% | 50 µM | 40% | –
O=C(O)c1ccc2ccc(/C=C/c3ccc(F)c(F)c3)nc2c1O | 2% | 30 µM | 91% | –
O=C(O)c1ccc2ccc(/C=C/c3ccc(O)c(O)c3)nc2c1O | 0% | 1.3 µM | 70% | –
